ChEMBL document CHEMBL2331220, “Benzimidazole clubbed with triazolo-thiadiazoles and triazolo-thiadiazines: new anticancer agents” (2013)

How the values were obtained:
Format in all cases: functional
SR = experiment: Cytotoxicity against human SR cells after 48 hrs by SRB assay
Summary of the method: (§1)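 NCI 60-line five-dose screen: cells plated, held 24 h at 37 °C, 5% CO₂ before treatment, with a TCA-fixed time-zero plate. Five final concentrations (0.01–100 µM, 10-fold dilutions) for 48 h. Cells fixed with cold TCA (10% final) and stained with 0.4% SRB in 1% acetic acid. Dye dissolved in 10 mM Tris and read at 515 nm. GI₅₀, TGI and LC₅₀ taken from percent-growth curves.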

RXF 393 = experiment: Cytotoxicity against human RXF393 cells after 48 hrs by SRB assay; conditions: RXF 393, 48 h
Summary of the method: (§2)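 NCI 60-line five-dose screen. Cells were preincubated 24 h at 37 °C under 5% CO2 and 100% humidity, and time-zero plates were TCA-fixed when compound was added. Five 10-fold concentrations (0.01–100) were tested for 48 h. Cells were fixed with cold TCA (final 10%, 60 min, 4 °C), stained with 0.4% SRB for 10 min, and read at 515 nm. GI50, TGI and LC50 came from growth-percentage formulas, with out-of-range values given as > or <.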

MDA-MB-435 = experiment: Cytotoxicity against human MDA-MB-435 cells after 48 hrs by SRB assay; conditions: MDA-MB-435, 48 h; summary of the method: as §2
SK-MEL-28 = experiment: Cytotoxicity against human SK-MEL-28 cells after 48 hrs by SRB assay; conditions: SK-MEL-28, 48 h; summary of the method: as §2
IGROV-1 [1] = experiment: Cytotoxicity against human IGROV1 cells after 48 hrs by SRB assay; conditions: IGROV-1, 48 h; summary of the method: as §2
OVCAR-8 = experiment: Cytotoxicity against human OVCAR8 cells after 48 hrs by SRB assay; conditions: OVCAR-8, 48 h; summary of the method: as §2
A549 = experiment: Cytotoxicity against human A549 cells after 48 hrs by SRB assay; conditions: A549, 48 h; summary of the method: as §2
NCI-H460 = experiment: Cytotoxicity against human NCI-H460 cells after 48 hrs by SRB assay; conditions: NCI-H460, 48 h; summary of the method: as §2
HCT-15 = experiment: Cytotoxicity against human HCT15 cells after 48 hrs by SRB assay; conditions: HCT-15, 48 h; summary of the method: as §2
BT-549 = experiment: Cytotoxicity against human BT549 cells after 48 hrs by SRB assay; conditions: BT-549, 48 h; summary of the method: as §2
IGROV-1 [2] = experiment: Cytotoxicity against human IGROV1 cells assessed as cell growth at 10 uM after 48 hrs by SRB assay relative to control; conditions: IGROV-1, 48 h, read-out: Activity
Summary of the method: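 Single-dose NCI screen. Compound was added at 1 × 10^-5 M and cultures were incubated 48 h. End point was sulforhodamine B protein staining, reported as percent growth of treated cells versus untreated control cells.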

MDA-MB-468 = experiment: Cytotoxicity against human MDA-MB-468 cells after 48 hrs by SRB assay; conditions: MDA-MB-468, 48 h; summary of the method: as §2
M14 = experiment: Cytotoxicity against human M14 cells after 48 hrs by SRB assay; conditions: M14, 48 h; summary of the method: as §2
SW-620 = experiment: Cytotoxicity against human SW620 cells after 48 hrs by SRB assay; conditions: SW-620, 48 h; summary of the method: as §1
MDA-MB-231 = experiment: Cytotoxicity against human MDA-MB-231 cells after 48 hrs by SRB assay; conditions: MDA-MB-231, 48 h; summary of the method: as §2
SF-295 = experiment: Cytotoxicity against human SF295 cells after 48 hrs by SRB assay; conditions: SF-295, 48 h; summary of the method: as §2
SN12C = experiment: Cytotoxicity against human SN12C cells after 48 hrs by SRB assay; summary of the method: as §1
OVCAR-4 = experiment: Cytotoxicity against human OVCAR4 cells after 48 hrs by SRB assay; conditions: OVCAR-4, 48 h; summary of the method: as §2
SK-OV-3 = experiment: Cytotoxicity against human SKOV3 cells after 48 hrs by SRB assay; conditions: SK-OV-3, 48 h; summary of the method: as §1
[3] = read-out: LC50 (the source's name)
[4] = read-out: pLC50 (the source's name) (converted)

## O=C(CCc1nnc2sc(-c3ccc(Cl)cc3Cl)nn12)c1nc2ccccc2[nH]1
SR; read-out: GI50
  GI50: 333 nM
SR; [3]
  CC50: > 100000 nM
SR; read-out: TGI
  TGI: > 100000 nM
SR; read-out: pGI50 (converted)
  GI50: 331 nM
SR; [4]
  CC50: > 100000 nM
SR; read-out: pTGI
  TGI: > 100000 nM
RXF 393; read-out: GI50
  GI50: 674 nM
RXF 393; [3]
  CC50: 4550 nM
RXF 393; read-out: TGI
  TGI: 1990 nM
RXF 393; read-out: pGI50 (converted)
  GI50: 676 nM
RXF 393; [4]
  CC50: 4570 nM
RXF 393; read-out: pTGI (converted)
  TGI: 2000 nM
MDA-MB-435; read-out: GI50
  GI50: 265 nM
MDA-MB-435; read-out: TGI
  TGI: 842 nM
MDA-MB-435; read-out: pGI50 (converted)
  GI50: 263 nM
MDA-MB-435; read-out: pTGI (converted)
  TGI: 851 nM
SK-MEL-28; read-out: GI50
  GI50: 474 nM
SK-MEL-28; [3]
  CC50: 4240 nM
SK-MEL-28; read-out: TGI
  TGI: 1670 nM
SK-MEL-28; read-out: pGI50 (converted)
  GI50: 479 nM
SK-MEL-28; [4]
  CC50: 4270 nM
SK-MEL-28; read-out: pTGI (converted)
  TGI: 1660 nM
IGROV-1 [1]; read-out: GI50
  GI50: 1310 nM
IGROV-1 [1]; read-out: TGI
  TGI: 3510 nM
IGROV-1 [1]; read-out: pGI50 (converted)
  GI50: 1320 nM
IGROV-1 [1]; read-out: pTGI (converted)
  TGI: 3470 nM
OVCAR-8; read-out: GI50
  GI50: 2580 nM
OVCAR-8; read-out: LC50
  LC50 (lethal concentration 50%): > 100000 nM
OVCAR-8; read-out: TGI
  TGI: > 100000 nM
OVCAR-8; read-out: pGI50 (converted)
  GI50: 2570 nM
OVCAR-8; read-out: pLC50 (converted)
  LC50 (lethal concentration 50%): > 100000 nM
OVCAR-8; read-out: pTGI
  TGI: > 100000 nM
A549; read-out: GI50
  GI50: 2070 nM
A549; [3]
  CC50: > 100000 nM
A549; read-out: TGI
  TGI: 5630 nM
A549; read-out: pGI50 (converted)
  GI50: 2090 nM
A549; [4]
  CC50: > 100000 nM
A549; read-out: pTGI (converted)
  TGI: 5620 nM
NCI-H460; read-out: GI50
  GI50: 766 nM
NCI-H460; [3]
  CC50: 5210 nM
NCI-H460; read-out: TGI
  TGI: 2170 nM
NCI-H460; read-out: pGI50 (converted)
  GI50: 759 nM
NCI-H460; [4]
  CC50: 5250 nM
NCI-H460; read-out: pTGI (converted)
  TGI: 2190 nM
HCT-15; read-out: GI50
  GI50: 489 nM
HCT-15; read-out: TGI
  TGI: 2210 nM
HCT-15; read-out: pGI50 (converted)
  GI50: 490 nM
HCT-15; read-out: pTGI (converted)
  TGI: 2240 nM
BT-549; read-out: GI50
  GI50: 2160 nM
BT-549; read-out: LC50
  LC50: > 100000 nM
BT-549; read-out: TGI
  TGI: 4770 nM
BT-549; read-out: pGI50 (converted)
  GI50: 2140 nM
BT-549; read-out: pLC50 (converted)
  LC50: > 100000 nM
BT-549; read-out: pTGI (converted)
  TGI: 4790 nM
IGROV-1 [2]
  growth at 10 µM: 0.38%
MDA-MB-468; read-out: GI50
  GI50: 699 nM
MDA-MB-468; read-out: LC50
  LC50: 5410 nM
MDA-MB-468; read-out: TGI
  TGI: 2150 nM
MDA-MB-468; read-out: pGI50 (converted)
  GI50: 692 nM
MDA-MB-468; read-out: pLC50 (converted)
  LC50: 5370 nM
MDA-MB-468; read-out: pTGI (converted)
  TGI: 2140 nM
M14; read-out: GI50
  GI50: 596 nM
M14; read-out: TGI
  TGI: 2450 nM
M14; read-out: pGI50 (converted)
  GI50: 603 nM
M14; read-out: pTGI (converted)
  TGI: 2450 nM
SW-620; read-out: GI50
  GI50: 204 nM
SW-620; [3]
  CC50: 2480 nM
SW-620; read-out: TGI
  TGI: 545 nM
SW-620; read-out: pGI50 (converted)
  GI50: 204 nM
SW-620; [4]
  CC50: 2510 nM
SW-620; read-out: pTGI (converted)
  TGI: 550 nM
MDA-MB-231; read-out: GI50
  GI50: 1000 nM
MDA-MB-231; read-out: LC50
  LC50: 5870 nM
MDA-MB-231; read-out: TGI
  TGI: 2420 nM
MDA-MB-231; read-out: pGI50 (converted)
  GI50: 1000 nM
MDA-MB-231; read-out: pLC50 (converted)
  LC50: 5890 nM
MDA-MB-231; read-out: pTGI (converted)
  TGI: 2400 nM
SF-295; read-out: GI50
  GI50: 1030 nM
SF-295; read-out: TGI
  TGI: 2730 nM
SF-295; read-out: pGI50 (converted)
  GI50: 1020 nM
SF-295; read-out: pTGI (converted)
  TGI: 2750 nM
SN12C; read-out: GI50
  GI50: 1230 nM
SN12C; read-out: TGI
  TGI: 3100 nM
SN12C; read-out: pGI50 (converted)
  GI50: 1230 nM
SN12C; read-out: pTGI (converted)
  TGI: 3090 nM
OVCAR-4; read-out: GI50
  GI50: 971 nM
OVCAR-4; [3]
  CC50: 8040 nM
OVCAR-4; read-out: TGI
  TGI: 2820 nM
OVCAR-4; read-out: pGI50 (converted)
  GI50: 977 nM
OVCAR-4; [4]
  CC50: 8130 nM
OVCAR-4; read-out: pTGI (converted)
  TGI: 2820 nM
SK-OV-3; read-out: GI50
  GI50: 1860 nM
SK-OV-3; read-out: LC50
  LC50: 7280 nM
SK-OV-3; read-out: TGI
  TGI: 3680 nM
SK-OV-3; read-out: pGI50 (converted)
  GI50: 1860 nM
SK-OV-3; read-out: pLC50 (converted)
  LC50: 7240 nM
SK-OV-3; read-out: pTGI (converted)
  TGI: 3720 nM
